ChEMBL document CHEMBL3580601, “Discovery of a Potent Parenterally Administered Factor XIa Inhibitor with Hydroxyquinolin-2(1H)-one as the P2' Moiety” (ACS Med Chem Lett, 2015)
Converted amounts (≈) assume the structure as drawn. The source made the active and inactive calls. The calls are words filed in the database; no cut-off is given here.

Key:
[1] = system: Plasma; experiment: Anticoagulant activity in healthy human plasma assessed as concentration required to cause two fold prolongation of activated partial thromboplastin time; assay type: functional
[2] = Solubility in 50 mM pH 6.5 phosphate buffer using amorphous form of compound; assay type: physicochemical
[3] = molecular target: T1, Coagulation factor XI (Homo sapiens, UniProt P03951); experiment: Inhibition of human coagulation factor 11a using p-nitroaniline as substrate assessed as substrate hydrolysis by spectrophotometry
T1 sequence (P03951 19-387 limits assumed): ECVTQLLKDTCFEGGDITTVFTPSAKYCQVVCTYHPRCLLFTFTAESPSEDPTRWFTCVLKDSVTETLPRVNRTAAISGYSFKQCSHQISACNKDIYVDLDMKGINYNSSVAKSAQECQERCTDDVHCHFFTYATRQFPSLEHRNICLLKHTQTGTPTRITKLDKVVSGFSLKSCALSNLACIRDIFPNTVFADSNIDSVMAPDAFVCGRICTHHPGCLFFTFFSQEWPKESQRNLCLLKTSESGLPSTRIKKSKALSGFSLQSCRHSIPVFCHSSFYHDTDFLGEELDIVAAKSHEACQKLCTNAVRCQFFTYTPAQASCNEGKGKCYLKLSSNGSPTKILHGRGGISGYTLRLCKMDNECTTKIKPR
T1 sequence (P03951 388-625 limits assumed): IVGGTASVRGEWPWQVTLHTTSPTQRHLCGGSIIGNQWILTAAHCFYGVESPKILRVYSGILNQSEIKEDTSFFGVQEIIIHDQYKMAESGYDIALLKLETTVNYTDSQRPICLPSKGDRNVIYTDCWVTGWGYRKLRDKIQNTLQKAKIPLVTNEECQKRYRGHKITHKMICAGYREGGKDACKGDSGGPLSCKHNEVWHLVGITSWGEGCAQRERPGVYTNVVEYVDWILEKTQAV
Procedure, shortened: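 Human enzyme Ki, averaged over multiple determinations (n = 2).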

[4] = Half life in human liver microsomes; assay type: ADME
[5] = Half life in rat at 1 mg/kg, iv; assay type: ADME, organism-based; conditions: in vivo
[6] = system: Plasma; experiment: Anticoagulant activity in rabbit plasma assessed as prolongation of thrombin time at 100 uM; assay type: functional, cell-free; conditions: Oryctolagus cuniculus
[7] = system: Plasma; experiment: Anticoagulant activity in rabbit plasma assessed as prolongation of prothrombin time at 100 uM; assay type: functional, cell-free; conditions: Oryctolagus cuniculus
[8] = system: Oryctolagus cuniculus; experiment: Antithrombotic activity in iv dosed rabbit model of electrically induced carotid arterial thrombosis assessed as increase in integrated blood flow of the injured artery; assay type: functional, organism-based
[9] = system: Oryctolagus cuniculus; experiment: Antithrombotic activity in iv dosed rabbit model of electrically induced carotid arterial thrombosis assessed as reduction in thrombus formation; assay type: functional, organism-based
[10] = molecular target: Plasma kallikrein (Homo sapiens, UniProt P03952); experiment: Inhibition of plasma kallikrein (unknown origin)
Chain of Plasma kallikrein (P03952 20-390 limits assumed): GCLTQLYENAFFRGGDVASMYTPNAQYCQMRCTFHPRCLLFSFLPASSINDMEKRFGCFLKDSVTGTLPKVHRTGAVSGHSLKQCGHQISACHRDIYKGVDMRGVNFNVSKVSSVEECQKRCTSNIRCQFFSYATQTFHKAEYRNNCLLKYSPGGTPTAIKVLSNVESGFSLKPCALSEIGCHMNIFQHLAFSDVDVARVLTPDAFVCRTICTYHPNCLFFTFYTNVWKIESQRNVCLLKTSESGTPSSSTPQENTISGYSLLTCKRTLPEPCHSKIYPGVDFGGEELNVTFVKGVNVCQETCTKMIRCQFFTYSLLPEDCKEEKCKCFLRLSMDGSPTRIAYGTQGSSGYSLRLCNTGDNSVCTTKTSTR
Chain of Plasma kallikrein (P03952 391-638 limits assumed): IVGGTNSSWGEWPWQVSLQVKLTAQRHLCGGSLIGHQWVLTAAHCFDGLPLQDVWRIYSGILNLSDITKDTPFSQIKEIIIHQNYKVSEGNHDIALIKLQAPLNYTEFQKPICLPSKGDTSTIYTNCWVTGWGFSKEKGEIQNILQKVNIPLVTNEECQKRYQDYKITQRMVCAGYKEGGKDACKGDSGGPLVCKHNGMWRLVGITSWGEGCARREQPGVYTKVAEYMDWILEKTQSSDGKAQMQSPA
Procedure, shortened: (§1)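 Ki against each human enzyme, averaged from duplicate IC50 determinations.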

[11] = Unbound fraction in cynomolgus monkey plasma; assay type: ADME, cell-free, Macaca fascicularis
[12] = molecular target: Coagulation factor IX (Homo sapiens, UniProt P00740); experiment: Inhibition of coagulation factor 9a (unknown origin); procedure, shortened: as §1
Chain of Coagulation factor IX (P00740 47-191 limits assumed): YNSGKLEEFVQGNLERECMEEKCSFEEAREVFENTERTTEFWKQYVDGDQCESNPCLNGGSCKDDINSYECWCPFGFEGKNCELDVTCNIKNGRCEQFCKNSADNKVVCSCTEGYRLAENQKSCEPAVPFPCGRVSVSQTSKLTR
Chain of Coagulation factor IX (P00740 227-461 limits assumed): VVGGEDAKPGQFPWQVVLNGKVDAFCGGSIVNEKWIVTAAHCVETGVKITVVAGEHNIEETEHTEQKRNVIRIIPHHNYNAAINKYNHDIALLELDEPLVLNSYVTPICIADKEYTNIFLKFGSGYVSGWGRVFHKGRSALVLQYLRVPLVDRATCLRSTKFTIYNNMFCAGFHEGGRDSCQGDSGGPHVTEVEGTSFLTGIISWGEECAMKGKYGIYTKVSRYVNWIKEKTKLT

[13] = system: Plasma; experiment: Anticoagulant activity in dog plasma assessed as concentration required to cause 1.5 fold prolongation of activated partial thromboplastin time
[14] = system: Plasma; experiment: Anticoagulant activity in rabbit plasma assessed as concentration required to cause 1.5 fold prolongation of activated partial thromboplastin time
[15] = molecular target: Vitamin K-dependent protein C (Homo sapiens, UniProt P04070); experiment: Inhibition of APC (unknown origin); procedure, shortened: as §1
Chain of Vitamin K-dependent protein C (P04070 43-197 limits assumed): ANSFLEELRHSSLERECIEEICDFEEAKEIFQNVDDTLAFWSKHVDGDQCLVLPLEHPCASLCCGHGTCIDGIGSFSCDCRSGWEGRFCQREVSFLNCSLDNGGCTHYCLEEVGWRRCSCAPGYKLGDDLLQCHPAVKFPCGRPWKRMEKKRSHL
Chain of Vitamin K-dependent protein C (P04070 212-461 limits assumed): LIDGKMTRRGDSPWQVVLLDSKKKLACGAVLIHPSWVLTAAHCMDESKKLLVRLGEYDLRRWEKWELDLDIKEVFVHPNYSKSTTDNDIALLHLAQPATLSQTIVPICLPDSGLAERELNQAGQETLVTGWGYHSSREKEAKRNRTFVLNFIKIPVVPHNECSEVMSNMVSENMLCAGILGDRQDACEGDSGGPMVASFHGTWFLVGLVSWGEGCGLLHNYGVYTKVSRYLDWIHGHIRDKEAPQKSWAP

[16] = system: Plasma; experiment: Anticoagulant activity in rabbit plasma assessed as prolongation of activated partial thromboplastin time at 100 uM; assay type: functional, Oryctolagus cuniculus
[17] = Inhibition of chymotrypsin (unknown origin); design: species or system Homo sapiens; procedure, shortened: as §1
[18] = molecular target: Kallikrein-1 (Homo sapiens, UniProt P06870); experiment: Inhibition of tissue kallikrein (unknown origin); procedure, shortened: as §1
Chain of Kallikrein-1 (P06870 whole entry): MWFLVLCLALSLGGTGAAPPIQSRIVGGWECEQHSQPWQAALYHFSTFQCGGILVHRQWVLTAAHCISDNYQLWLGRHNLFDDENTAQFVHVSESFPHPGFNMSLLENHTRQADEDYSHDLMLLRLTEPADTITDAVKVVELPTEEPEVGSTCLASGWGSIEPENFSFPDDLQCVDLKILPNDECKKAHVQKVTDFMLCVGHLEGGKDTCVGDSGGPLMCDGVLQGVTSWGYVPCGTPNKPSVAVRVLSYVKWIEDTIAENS

[19] = molecular target: T2, Coagulation factor XII (Homo sapiens, UniProt P00748); experiment: Inhibition of coagulation factor 12a (unknown origin); procedure, shortened: as §1
T2 sequence (P00748 whole entry): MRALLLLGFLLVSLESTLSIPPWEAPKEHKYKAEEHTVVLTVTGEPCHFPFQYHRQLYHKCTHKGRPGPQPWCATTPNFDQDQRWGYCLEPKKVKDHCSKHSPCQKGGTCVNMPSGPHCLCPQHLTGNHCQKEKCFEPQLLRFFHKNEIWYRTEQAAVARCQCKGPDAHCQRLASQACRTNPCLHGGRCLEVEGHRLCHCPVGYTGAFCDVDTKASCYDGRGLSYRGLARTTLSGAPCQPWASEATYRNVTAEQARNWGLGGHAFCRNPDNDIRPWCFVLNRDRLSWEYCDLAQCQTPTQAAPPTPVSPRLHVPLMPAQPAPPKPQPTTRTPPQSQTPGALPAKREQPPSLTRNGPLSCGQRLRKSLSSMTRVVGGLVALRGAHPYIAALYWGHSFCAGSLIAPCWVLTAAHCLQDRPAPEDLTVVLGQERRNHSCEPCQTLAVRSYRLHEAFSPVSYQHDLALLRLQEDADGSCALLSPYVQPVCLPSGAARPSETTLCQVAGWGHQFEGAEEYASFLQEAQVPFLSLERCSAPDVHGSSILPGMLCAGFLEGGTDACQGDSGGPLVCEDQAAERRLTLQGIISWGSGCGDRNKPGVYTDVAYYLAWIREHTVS

[20] = Inhibition of rabbit coagulation factor 11a using p-nitroaniline as substrate assessed as substrate hydrolysis at 37 degC by spectrophotometry; design: species or system Oryctolagus cuniculus
[21] = molecular target: Tissue-type plasminogen activator (Homo sapiens, UniProt P00750); experiment: Inhibition of tPA (unknown origin); procedure, shortened: as §1
Chain of Tissue-type plasminogen activator (P00750 whole entry): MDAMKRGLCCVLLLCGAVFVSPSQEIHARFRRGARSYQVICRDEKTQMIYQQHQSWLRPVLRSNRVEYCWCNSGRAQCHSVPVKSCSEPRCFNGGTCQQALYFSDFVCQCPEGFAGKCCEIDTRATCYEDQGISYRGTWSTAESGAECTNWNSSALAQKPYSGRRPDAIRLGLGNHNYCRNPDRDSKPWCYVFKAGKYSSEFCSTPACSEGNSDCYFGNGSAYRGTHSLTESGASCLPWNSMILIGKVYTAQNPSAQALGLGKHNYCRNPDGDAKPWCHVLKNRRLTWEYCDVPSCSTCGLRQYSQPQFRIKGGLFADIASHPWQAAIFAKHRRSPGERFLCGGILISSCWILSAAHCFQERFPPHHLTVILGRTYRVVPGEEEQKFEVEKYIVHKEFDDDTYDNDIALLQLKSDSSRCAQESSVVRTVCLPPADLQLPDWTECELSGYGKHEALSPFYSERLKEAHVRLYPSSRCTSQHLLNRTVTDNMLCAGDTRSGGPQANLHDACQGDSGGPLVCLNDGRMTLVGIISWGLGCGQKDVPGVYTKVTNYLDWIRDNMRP

[22] = species on record: Oryctolagus cuniculus; experiment: Toxicity in rabbit cuticle bleeding time model assessed as prologation of bleeding time at 100 uM; assay type: organism-based; conditions: in vivo
[23] = molecular target: Trypsin (Homo sapiens, UniProt P07477+P07478+P35030); experiment: Inhibition of trypsin (unknown origin); assay type: protein assay; procedure, shortened: as §1
[24] = molecular target: T3, Coagulation factor VII (Homo sapiens, UniProt P08709); experiment: Inhibition of coagulation factor 7a (unknown origin); procedure, shortened: as §1
T3 sequence (P08709 whole entry): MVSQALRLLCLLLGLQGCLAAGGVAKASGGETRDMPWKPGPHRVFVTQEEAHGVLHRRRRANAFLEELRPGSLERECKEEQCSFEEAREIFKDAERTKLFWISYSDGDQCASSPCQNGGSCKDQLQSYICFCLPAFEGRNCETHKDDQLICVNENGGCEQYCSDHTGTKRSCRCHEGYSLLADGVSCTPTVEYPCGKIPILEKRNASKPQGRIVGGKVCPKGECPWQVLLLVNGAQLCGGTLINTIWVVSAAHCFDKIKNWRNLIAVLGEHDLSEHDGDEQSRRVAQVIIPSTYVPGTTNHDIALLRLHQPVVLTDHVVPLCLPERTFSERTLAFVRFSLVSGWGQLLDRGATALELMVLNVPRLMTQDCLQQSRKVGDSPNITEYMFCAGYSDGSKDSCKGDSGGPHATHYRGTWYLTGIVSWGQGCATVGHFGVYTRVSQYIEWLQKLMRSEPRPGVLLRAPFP

[25] = molecular target: Coagulation factor X (Homo sapiens, UniProt P00742); experiment: Inhibition of coagulation factor 10a (unknown origin); procedure, shortened: as §1
Chain of Coagulation factor X (P00742 41-179 limits assumed): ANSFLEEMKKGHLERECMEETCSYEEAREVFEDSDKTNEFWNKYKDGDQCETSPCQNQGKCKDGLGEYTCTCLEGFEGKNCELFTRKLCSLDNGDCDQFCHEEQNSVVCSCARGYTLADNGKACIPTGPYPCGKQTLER
Chain of Coagulation factor X (P00742 235-488 limits assumed): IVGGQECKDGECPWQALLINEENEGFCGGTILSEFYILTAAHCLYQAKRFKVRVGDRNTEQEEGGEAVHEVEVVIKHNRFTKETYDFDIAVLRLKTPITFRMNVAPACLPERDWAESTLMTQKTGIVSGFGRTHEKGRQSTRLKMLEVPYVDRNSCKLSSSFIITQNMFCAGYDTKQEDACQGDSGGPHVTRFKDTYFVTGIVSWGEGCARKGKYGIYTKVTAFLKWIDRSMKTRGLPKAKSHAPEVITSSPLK

[26] = molecular target: Prothrombin (Homo sapiens, UniProt P00734); experiment: Inhibition of thrombin (unknown origin); procedure, shortened: as §1
[27] = molecular target: T1, Coagulation factor XI; experiment: Inhibition of human coagulation factor 11a using p-nitroaniline as substrate assessed as substrate hydrolysis at 37 degC by spectrophotometry
[28] = system: Plasma; experiment: Anticoagulant activity in rat plasma assessed as concentration required to cause 1.5 fold prolongation of activated partial thromboplastin time
[29] = Unbound fraction in rabbit plasma; assay type: ADME, cell-free, Oryctolagus cuniculus
[30] = system: Plasma; experiment: Anticoagulant activity in cynomolgus monkey plasma assessed as concentration required to cause 1.5 fold prolongation of activated partial thromboplastin time
[31] = Unbound fraction in rat plasma; assay type: ADME, cell-free
[32] = Unbound fraction in dog plasma; assay type: ADME, cell-free, Canis lupus familiaris
[33] = Unbound fraction in human plasma; assay type: ADME, cell-free
[34] = molecular target: Urokinase-type plasminogen activator (Homo sapiens, UniProt P00749); experiment: Inhibition of urokinase (unknown origin); procedure, shortened: as §1
[35] = Half life in cynomolgus monkey at 1 mg/kg, iv; assay type: ADME, organism-based, Macaca fascicularis; conditions: in vivo
[36] = Half life in dog at 1 mg/kg, iv; assay type: ADME, organism-based, Canis lupus familiaris; conditions: in vivo
Procedure, shortened: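 Dogs dosed IV at 1 mg/kg with the HCl salt in 10% DMAc/10% ethanol/10% propylene glycol/70% water, with half-life from the pharmacokinetic profile.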

[37] = Half life in rabbit at 1 mg/kg, iv; assay type: ADME, organism-based, Oryctolagus cuniculus; conditions: in vivo
Procedure, shortened: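 Rabbits given a single IV dose of 1 mg/kg of the HCl salt in 10% DMAc/90% D5W (5% dextrose in water), with half-life taken from the plasma PK profile.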

COC(=O)Nc1ccc(-c2nc([C@H](Cc3ccccc3)NC(=O)/C=C/c3cc(Cl)ccc3-n3cnnn3)[nH]c2Cl)cc1
2aPTT [1]: 19 µM
solubility [2]: < 1 µg/mL
Ki [3]: 3.7 nM
half-life [4]: 46 min

CN1CCN(C(=O)C[C@H](NC(=O)/C=C/c2cc(Cl)ccc2-n2cnnn2)c2nc(-c3ccc4[nH]c(=O)cc(O)c4c3)c(Cl)[nH]2)CC1.O=C(O)C(F)(F)F
half-life [5]: 66 min

CN1CCN(C(=O)C[C@H](NC(=O)/C=C/c2cc(Cl)ccc2-n2cnnn2)c2nc(-c3ccc4[nH]c(=O)cc(O)c4c3)c(Cl)[nH]2)CC1 [listing 1 of 2 here]
Activity [6]: inactive
Activity [7]: inactive
Activity [8]: Dose-dependent effect
Activity [9]: Dose-dependent effect

O=C(/C=C/c1cc(Cl)ccc1-n1cnnn1)N[C@@H](Cc1ccccc1)c1nc(-c2ccc3[nH]c(=O)cc(O)c3c2)c(Cl)[nH]1
2aPTT [1]: 11 µM
Ki [3]: 0.18 nM
half-life [4]: 56 min

COC(=O)Nc1ccc(-c2nc([C@H](CC(=O)N3CCS(=O)(=O)CC3)NC(=O)/C=C/c3cc(Cl)ccc3-n3cnnn3)[nH]c2Cl)cc1
2aPTT [1]: 3.6 µM
solubility [2]: 1 µg/mL (≈ 1.45 µM)
Ki [3]: 0.3 nM
half-life [4]: 154 min

O=C(/C=C/c1cc(Cl)ccc1-n1cnnn1)N[C@@H](Cc1ccccc1)c1nc(-c2ccc3c(c2)CCC(=O)N3)c(Cl)[nH]1
2aPTT [1]: 60 µM
Ki [3]: 19 nM
half-life [4]: 48 min

COC(=O)Nc1ccc(-c2nc([C@H](CC(=O)N3CCN(C(C)=O)CC3)NC(=O)/C=C/c3cc(Cl)ccc3-n3cnnn3)[nH]c2Cl)cc1
2aPTT [1]: 4.6 µM
solubility [2]: 3 µg/mL (≈ 4.4 µM)
Ki [3]: 0.6 nM
half-life [4]: 45 min

COC(=O)Nc1ccc(-c2nc([C@H](CC(=O)N3CCOCC3)NC(=O)/C=C/c3cc(Cl)ccc3-n3cnnn3)[nH]c2Cl)cc1
2aPTT [1]: 7.4 µM
solubility [2]: 1 µg/mL (≈ 1.56 µM)
Ki [3]: 0.7 nM
half-life [4]: 6.2 min

CN1CCN(C(=O)C[C@H](NC(=O)/C=C/c2cc(Cl)ccc2-n2cnnn2)c2nc(-c3ccc4[nH]c(=O)cc(O)c4c3)c(Cl)[nH]2)CC1 [listing 2 of 2 here]
Ki [10]: 7 nM
fraction unbound [11]: 0.08
2aPTT [1]: 1 µM
Ki [12]: > 60000 nM
EC1.5 [13]: 0.3 µM
EC1.5 [14]: 1 µM
Ki [15]: > 54000 nM
fold change (FC) [16]: 3.2
Ki [17]: 400 nM
Ki [18]: > 30000 nM
solubility [2]: 17 µg/mL (≈ 25.6 µM)
Ki [19]: > 20000 nM
Ki [20]: 0.58 nM
Ki [21]: 29000 nM
Activity [22]: Non-toxic
Ki [3]: 0.04 nM
Ki [23]: 6200 nM
Ki [24]: > 13300 nM
Ki [25]: > 9000 nM
Ki [26]: 7400 nM
Ki [27]: 0.1 nM
EC1.5 [28]: >20 µM
fraction unbound [29]: 0.07
EC1.5 [30]: 0.3 µM
fraction unbound [31]: 0.026
fraction unbound [32]: 0.18
EC50 [9]: 530 nM
fraction unbound [33]: 0.08
half-life [4]: > 200 min
Ki [34]: > 1600 nM

O=C(CCc1cc(Cl)ccc1-n1cnnn1)N[C@@H](Cc1ccccc1)c1nc(-c2ccc3[nH]c(=O)cc(O)c3c2)c(Cl)[nH]1
2aPTT [1]: 7.2 µM
Ki [3]: 0.32 nM
half-life [4]: 6.6 min

COC(=O)Nc1ccc(-c2nc([C@H](CC(=O)N3CCN(C)CC3)NC(=O)/C=C/c3cc(Cl)ccc3-n3cnnn3)[nH]c2Cl)cc1
2aPTT [1]: 3.7 µM
solubility [2]: 44 µg/mL (≈ 67.3 µM)
Ki [3]: 0.4 nM
half-life [4]: 25 min

Cc1ccc(-n2cnnn2)c(CCC(=O)N[C@@H](Cc2ccccc2)c2nc(-c3ccc4[nH]c(=O)ccc4c3)c(Cl)[nH]2)c1
2aPTT [1]: 69 µM
Ki [3]: 12 nM
half-life [4]: 2.2 min

CN1CCN(C(=O)C[C@H](NC(=O)/C=C/c2cc(Cl)ccc2-n2cnnn2)c2nc(-c3ccc4[nH]c(=O)cc(O)c4c3)c(Cl)[nH]2)CC1.Cl
half-life [35]: 114 min
half-life [36]: 66 min
half-life [37]: 66 min

Cc1ccc(-n2cnnn2)c(CCC(=O)N[C@@H](Cc2ccccc2)c2nc(-c3ccc4[nH]c(=O)cc(O)c4c3)c(Cl)[nH]2)c1
2aPTT [1]: 9.1 µM
Ki [3]: 0.5 nM
half-life [4]: 10 min
